The source made the active and inactive calls. No cut-off for these calls is given here.
Experiments:
Cynomolgus monkey [1] = assay: Inhibition of renin in furosemide pretreated cynomolgus monkey assessed as reduction in mean arterial blood pressure at 1 to 10 mg/kg, po up to 24 hrs; type: functional, organism-based; settings: Macaca fascicularis
Outline: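 Conscious freely moving telemetered cynomolgus monkeys (n = 6), furosemide 5 mg/kg/day im for 3 days before dosing; fasted from morning, fed ≥8 h post-dose. Oral 1, 3, 10 mg/kg or 1% methylcellulose, crossover design; arterial pressure recorded from −3 to 24 h; hourly mean MAP; mean ± SEM.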

[2] = Plasma concentration cynomolgus monkey at 1000 mg/kg, po after 4 hrs; type: ADME, organism-based, Macaca fascicularis; design: dose 1000 mg/kg, route oral
Canis familiaris = assay: Cardiotoxicity in anesthetized beagle dog assessed as change in […] at 0.5 mg/kg/min, iv after 30 mins relative to baseline; type: toxicity, organism-based, Canis lupus familiaris; design: route intravenous; settings: in vivo, 0.5 h
Outline: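 Anesthetized dogs; after ECG parameters stabilized, compound infused iv continuously at 0.5 mg/kg/min for 1 h. ECG changes at 30 min as % change from baseline; 2 mL blood drawn from left femoral artery for plasma drug concentration.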

Heart [3] = assay: Cardiotoxicity in New Zealand White rabbit heart assessed as change in QRS width at 100 uM after 20 mins relative to baseline; type: toxicity, tissue-based, Oryctolagus cuniculus
Outline: (§1)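 Isolated Langendorff-perfused hearts from female NZW rabbits anesthetized with thiopental 30 mg/kg iv; heart excised into chilled Krebs-Henseleit solution. After parameters stabilized, compound perfused at 10, 30 and 100 µM for 20 min; ECG changes expressed as % change from baseline.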

Heart [4] = assay: Cardiotoxicity in New Zealand White rabbit heart assessed as change in […] at 100 uM after 20 mins relative to baseline; type: toxicity, tissue-based, Oryctolagus cuniculus; outline: as §1
CYP3A4 = CYP3A4 (Homo sapiens, UniProt P08684); assay: Inhibition of CYP3A4 in human liver microsomes assessed as residual activity at 100 uM by LC/MS analysis; type: ADME, Microsome; settings: read-out: Activity
[5] = molecular target: Sodium channel protein type 5 subunit alpha (Homo sapiens, UniProt Q14524); assay: Inhibition of human voltage-gated Na channel 1.5 expressed in HEK293 cells at 100 uM after 2 mins by patch clamp technique; type: cell-based; settings: hek293, 2 min
Outline: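 HEK293 cells stably expressing hNav1.5; automated patch clamp. 20 ms pulses to −10 mV from −120 mV holding at 1 Hz continuously; peak sodium current measured; compound incubated 2 min.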

Cynomolgus monkey [6] = assay: Cardiotoxicity in cynomolgus monkey assessed as change in pulse rate at 1000 mg/kg, po after 4 hrs relative to baseline; settings: in vivo
Cynomolgus monkey [7] = assay: Cardiotoxicity in conscious cynomolgus monkey assessed as change in QRS width at 1000 mg/kg, po after 4 hrs relative to baseline; settings: in vivo
Cynomolgus monkey [8] = assay: Cardiotoxicity in conscious cynomolgus monkey assessed as change in heart rate at 1000 mg/kg, po after 4 hrs relative to baseline; settings: in vivo
Cynomolgus monkey [9] = assay: Cardiotoxicity in conscious cynomolgus monkey assessed as change in QTc interval at 1000 mg/kg, po after 4 hrs relative to baseline; settings: in vivo

Sequence of CYP3A4 (P08684 whole entry): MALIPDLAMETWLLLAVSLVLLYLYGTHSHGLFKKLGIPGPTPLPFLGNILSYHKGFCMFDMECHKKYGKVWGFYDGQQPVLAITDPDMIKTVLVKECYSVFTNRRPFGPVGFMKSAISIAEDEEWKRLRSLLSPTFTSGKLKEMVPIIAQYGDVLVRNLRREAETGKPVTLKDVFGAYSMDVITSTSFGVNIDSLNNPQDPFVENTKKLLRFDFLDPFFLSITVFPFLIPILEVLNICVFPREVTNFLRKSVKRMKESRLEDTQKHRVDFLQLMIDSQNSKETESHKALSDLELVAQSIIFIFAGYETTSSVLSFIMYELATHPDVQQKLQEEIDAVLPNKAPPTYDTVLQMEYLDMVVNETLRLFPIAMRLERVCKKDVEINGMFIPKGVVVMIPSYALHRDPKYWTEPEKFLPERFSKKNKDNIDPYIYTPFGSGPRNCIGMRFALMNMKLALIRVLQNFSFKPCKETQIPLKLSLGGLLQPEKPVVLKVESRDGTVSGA
Sequence of Sodium channel protein type 5 subunit alpha (Q14524 whole entry): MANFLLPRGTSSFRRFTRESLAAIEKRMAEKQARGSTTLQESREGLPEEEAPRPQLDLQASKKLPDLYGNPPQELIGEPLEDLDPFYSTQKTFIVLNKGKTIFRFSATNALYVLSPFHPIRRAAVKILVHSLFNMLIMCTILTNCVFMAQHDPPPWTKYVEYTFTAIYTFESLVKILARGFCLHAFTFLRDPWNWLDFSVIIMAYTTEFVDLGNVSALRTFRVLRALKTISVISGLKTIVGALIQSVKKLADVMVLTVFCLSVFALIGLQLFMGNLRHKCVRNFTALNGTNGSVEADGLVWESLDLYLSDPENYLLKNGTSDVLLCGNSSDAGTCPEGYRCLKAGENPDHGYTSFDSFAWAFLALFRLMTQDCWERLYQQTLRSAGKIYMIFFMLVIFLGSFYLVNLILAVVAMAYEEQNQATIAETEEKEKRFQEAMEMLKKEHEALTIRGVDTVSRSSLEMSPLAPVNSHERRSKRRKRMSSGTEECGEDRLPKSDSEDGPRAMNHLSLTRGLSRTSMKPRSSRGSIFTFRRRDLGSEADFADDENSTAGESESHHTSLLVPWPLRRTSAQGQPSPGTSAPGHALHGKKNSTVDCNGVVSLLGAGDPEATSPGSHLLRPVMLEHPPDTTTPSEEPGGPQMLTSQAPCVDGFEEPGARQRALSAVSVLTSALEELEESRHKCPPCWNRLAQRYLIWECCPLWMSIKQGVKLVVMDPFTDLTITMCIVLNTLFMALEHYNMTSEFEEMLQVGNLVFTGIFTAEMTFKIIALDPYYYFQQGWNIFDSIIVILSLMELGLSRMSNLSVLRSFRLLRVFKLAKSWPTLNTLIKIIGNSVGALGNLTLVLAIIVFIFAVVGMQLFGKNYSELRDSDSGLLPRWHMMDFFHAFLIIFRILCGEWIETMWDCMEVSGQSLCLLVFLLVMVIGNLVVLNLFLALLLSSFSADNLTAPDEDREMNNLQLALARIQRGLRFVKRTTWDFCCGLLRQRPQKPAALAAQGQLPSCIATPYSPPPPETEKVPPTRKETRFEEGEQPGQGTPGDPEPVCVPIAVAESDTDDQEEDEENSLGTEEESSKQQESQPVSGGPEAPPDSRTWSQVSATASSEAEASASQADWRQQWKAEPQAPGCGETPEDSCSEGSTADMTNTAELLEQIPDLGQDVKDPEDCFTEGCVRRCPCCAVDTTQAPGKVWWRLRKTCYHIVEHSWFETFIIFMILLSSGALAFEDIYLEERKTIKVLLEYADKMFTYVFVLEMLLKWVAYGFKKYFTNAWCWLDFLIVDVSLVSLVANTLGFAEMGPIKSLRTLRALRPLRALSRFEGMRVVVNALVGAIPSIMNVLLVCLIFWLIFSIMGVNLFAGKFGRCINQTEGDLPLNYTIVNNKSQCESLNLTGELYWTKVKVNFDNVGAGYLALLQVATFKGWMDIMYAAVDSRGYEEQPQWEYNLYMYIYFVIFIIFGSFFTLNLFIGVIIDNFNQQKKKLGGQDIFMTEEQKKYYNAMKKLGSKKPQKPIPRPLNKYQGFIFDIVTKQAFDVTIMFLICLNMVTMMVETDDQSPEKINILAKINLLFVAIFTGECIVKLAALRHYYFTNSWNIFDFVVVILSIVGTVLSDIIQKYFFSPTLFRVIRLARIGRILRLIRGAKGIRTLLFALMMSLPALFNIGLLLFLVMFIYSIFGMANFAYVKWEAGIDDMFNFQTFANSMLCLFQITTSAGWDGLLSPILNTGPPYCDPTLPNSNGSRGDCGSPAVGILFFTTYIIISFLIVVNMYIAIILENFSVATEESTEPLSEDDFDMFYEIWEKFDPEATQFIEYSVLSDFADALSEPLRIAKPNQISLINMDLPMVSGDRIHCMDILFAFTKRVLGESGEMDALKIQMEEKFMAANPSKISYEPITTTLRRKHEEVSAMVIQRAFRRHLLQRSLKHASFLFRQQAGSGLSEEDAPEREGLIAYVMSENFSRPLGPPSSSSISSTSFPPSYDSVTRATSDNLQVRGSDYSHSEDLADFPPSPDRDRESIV

## CC[C@H](C[C@H](O)[C@@H](N)CN1CC(=O)N(c2ccccc2Cl)CC1(C)C)C(=O)N[C@H]1C2CC3CC1C[C@](O)(C3)C2.O=C(O)/C=C/C(=O)O
Cynomolgus monkey [1]
  inhibition: Active
[2]
  concentration at 4 h: 5400 ng/mL
Canis familiaris
  Activity: -1.5%
Heart [3]
  Activity: 1.7%
Heart [4]
  Activity: 1.7%
CYP3A4
  activity at 100 µM: 77.9%
[5]
  inhibition (INH): Not Active
Cynomolgus monkey [6]
  Activity: 0.3%
Cynomolgus monkey [7]
  Activity: -7.6%
Cynomolgus monkey [8]
  Activity: -4.2%
Cynomolgus monkey [9]
  Activity: -0.4%
